From PubChem
T cruzi growth-1 = inhibitors of T. cruzi proliferation. AID 624255. inhibition, % at 8.34 µM. 77,000 compounds, 5.9% hits. T. cruzi beta-gal in NIH3T3, GalScreen luminescence, 90 h;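 active means mean inhibition above about 93%, with at least 55% of replicates each passing it, limit read from the data, passing the limit was not always enough; inconclusive means only one of those two conditions holds; inactive means neither condition holds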
KDM4C inh = inhibitors of human demethylase GASC-1 KDM4C; Q9H3R0; GST-KDM4C 2-372, H3K9me3 peptide, LANCE TR-FRET; inhibition, % at 12.5 µM; 96,000 compounds, 0.15% hits;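 active means mean replicate inhibition above about 25%, with at least 55% of replicates also reaching it, limit read from the data, passing the limit was not always enough; inconclusive means only one of those two conditions met; inactive means neither condition met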
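System: N-terminal GST-fused human GASC-1 (KDM4C) fragment, residues 2-372; amount: enzyme final amount 10 nM; incubation: reaction 30 min RT, detection step 1 h RT; medium: HEPES buffer, pH 7.5, plus ascorbate; technique: LANCE TR-FRET, Eu antibody, ULight-streptavidin, EDTA, ex 340 nm, em 618/671 nm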
Pf Dd2 inh = blocks growth of Plasmodium falciparum Dd2 parasites. P. falciparum Dd2 growth, SYBR Green, 72 h; hits give low values. activity change, % at 10 µM. 94,000 compounds, 2.3% hits; in the data active means activity change below about -80%; inconclusive means no clear call, values can overlap the other calls
IDH1 mut inh = blocks human IDH1 R132H reductase activity. O75874. diaphorase/resazurin fluorescence, 60 min. inhibition, % at 10 µM. 70,000 compounds, 0.18% hits; in the data active means inhibition above about 34%; inconclusive means no clear call, values can overlap the other calls; inactive means below about 11%;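 further: 0% = DMSO and 100% = no enzyme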
Target sequence (O75874 whole entry R132H): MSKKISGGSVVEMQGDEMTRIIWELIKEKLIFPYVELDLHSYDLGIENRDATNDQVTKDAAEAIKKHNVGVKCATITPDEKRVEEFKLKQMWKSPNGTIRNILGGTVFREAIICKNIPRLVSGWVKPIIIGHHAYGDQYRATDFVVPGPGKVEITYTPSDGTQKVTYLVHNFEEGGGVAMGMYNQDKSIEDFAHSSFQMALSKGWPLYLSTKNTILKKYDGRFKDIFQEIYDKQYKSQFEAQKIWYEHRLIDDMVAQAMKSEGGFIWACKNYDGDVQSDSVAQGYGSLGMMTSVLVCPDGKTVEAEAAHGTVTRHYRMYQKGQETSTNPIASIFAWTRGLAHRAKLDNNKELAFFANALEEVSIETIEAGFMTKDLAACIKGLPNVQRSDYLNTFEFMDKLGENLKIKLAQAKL
T cruzi growth-2 = blocks T. cruzi growth in NIH3T3 host cells; shares compounds with T cruzi growth-1; T. cruzi beta-gal in NIH3T3, GalScreen luminescence, 90 h; inhibition, % at 8.35 µM; 5,600 compounds, 72% hits; AID 651739;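 active means mean replicate inhibition above about 95% and at least 55% of replicates individually reaching it, limit read from the data; inconclusive means only one of the two criteria is met; inactive means neither criterion is met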
T cruzi growth-3 = Trypanosoma cruzi proliferation inhibition; inhibition, % at 2.09 µM; shares compounds with T cruzi growth-1; T. cruzi beta-gal in NIH3T3, GalScreen luminescence, 90 h; 5,600 compounds, 21% hits;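 active means mean inhibition above about 95%, with at least 55% of replicates also reaching it, limit read from the data; inconclusive means meets just one of the two conditions; inactive means meets neither condition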;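 further: plate controls were neutral control median for no effect and positive control median for full effect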
NIH3T3 tox = cytotoxicity in mouse NIH/3T3 fibroblasts. AID 651742. NIH/3T3 viability, CellTiter-Glo ATP luminescence, 90 h. 5,600 compounds, 14% hits. cytotoxicity (signal decrease), % at 8.35 µM. shares compounds with T cruzi growth-1;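 active means mean signal decrease across replicates above about 35% based on untreated-well scatter, with enough replicates individually passing, limit read from the data; inconclusive means no rule stated though some were filed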;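 further: 0% = median of neutral control wells and 100% = median of positive control wells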
3T3 cytotox 2 = cytotoxicity in mouse NIH/3T3 fibroblasts | shares compounds with T cruzi growth-1 | NIH/3T3 viability, CellTiter-Glo ATP luminescence, 90 h | inhibition, % at 24.9 µM | 5,600 compounds, 56% hits | AID 651744;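 active means mean loss of cell viability signal at or above a set limit, and enough replicates individually reaching it; inconclusive means meets only the mean limit or only the replicate share; inactive means meets neither condition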;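 further: 0% = median of neutral control wells and 100% = median of positive control wells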
An asterisk follows results filed as active; ? = inconclusive; · = no result given. Only some compounds are listed: those with a hit (about 5.9% of all), similar ones and a draw of the others.

SMILES	T cruzi growth-1	KDM4C inh	Pf Dd2 inh	IDH1 mut inh	T cruzi growth-2	T cruzi growth-3	NIH3T3 tox	3T3 cytotox 2
O=C(Cc1ccccn1)N1CCCCN2[C@H](CO)[C@H](c3ccc(-c4ccccc4)cc3)[C@H]2C1	41	-1	-13	·	·	·	·	·
COc1ccc(CN2CCN(CCO)CC2)c(OC)c1C	·	·	·	0	·	·	·	·
O=C(Cc1ccccn1)N1CCCCN2[C@H](CO)[C@@H](c3ccc(Br)cc3)[C@H]2C1	105*	1	19	·	-3	-14	4	-1
CCOC(=O)c1ncn2c1C1CCCN1C(=O)c1cc(OC)ccc1-2 (configuration not stated)	·	·	·	0	·	·	·	·
O=C(Cc1ccccn1)N1CCCCN2[C@@H](CO)[C@@H](c3ccc(-c4ccccc4)cc3)[C@@H]2C1	113*	1	-21	·	?	68	-9	15
CO[C@@H]1[C@H](O)[C@@H](O[C@@H]2C[C@H]3CC[C@@H]4C(CC[C@]5(C)[C@@H](C6=CC(=O)OC6)CC[C@]45O)[C@@]3(C)[C@H](O)C2)O[C@H](C)[C@@H]1O[C@@H]1O[C@H](CO)[C@@H](O)[C@H](O)[C@H]1O (some centres not stated)	·	·	·	1	·	·	·	·
N#Cc1cccc(-c2ccc([C@H]3[C@@H](CO)N4CCCCN(C(=O)Cc5ccccc5)C[C@@H]34)cc2)c1	110*	0	30	·	103*	77	-5	0
